# ChEMBL document CHEMBL3399968, “Diarylsulfonamides and their bioisosteres as dual inhibitors of alkaline phosphatase and carbonic anhydrase: Structure activity relationship and molecular modelling studies” (Bioorg Med Chem, 2015)
# Target: Carbonic anhydrase 2 (Bos taurus) (UniProt P00921)
# Experiment: Inhibition of bovine carbonic anhydrase 2 assessed as hydrolysis of p-nitrophenyl acetate at 0.5 mM after 30 mins by spectrophotometric method
# Conditions: not given; call rule not given here
# In short: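 Bovine CA (50 U/well) in 50 mM Tris-sulfate pH 7.6 with 0.1 mM ZnCl2; compound at 0.5 mM in 1% DMSO; pre-incubated 10 min at 25 °C, pre-read at 348 nm; p-nitrophenyl acetate added to 0.6 mM final; 30 min at 25 °C, read at 348 nm.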
# Sequence of Carbonic anhydrase 2 (Bos taurus) (P00921 2-260 limits assumed): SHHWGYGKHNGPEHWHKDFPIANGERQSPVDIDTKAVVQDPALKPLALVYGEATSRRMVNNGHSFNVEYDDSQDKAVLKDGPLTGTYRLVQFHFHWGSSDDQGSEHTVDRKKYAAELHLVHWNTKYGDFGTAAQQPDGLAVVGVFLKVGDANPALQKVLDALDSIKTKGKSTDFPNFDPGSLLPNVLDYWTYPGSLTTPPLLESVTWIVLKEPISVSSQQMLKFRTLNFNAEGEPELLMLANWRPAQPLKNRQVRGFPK
row,inhibition,Structure (SMILES)
1,36.4%,NS(=O)(=O)c1cccc(NC(=O)c2ccc(F)cc2)c1
2,48.4%,NS(=O)(=O)c1ccc(NC(=O)c2ccccc2)cc1
3,47.3%,NS(=O)(=O)c1ccc(NC(=O)c2ccc(F)cc2)cc1

# Target: Intestinal-type alkaline phosphatase (Bos taurus, UniProt P19111)
# Sequence (P19111 whole entry): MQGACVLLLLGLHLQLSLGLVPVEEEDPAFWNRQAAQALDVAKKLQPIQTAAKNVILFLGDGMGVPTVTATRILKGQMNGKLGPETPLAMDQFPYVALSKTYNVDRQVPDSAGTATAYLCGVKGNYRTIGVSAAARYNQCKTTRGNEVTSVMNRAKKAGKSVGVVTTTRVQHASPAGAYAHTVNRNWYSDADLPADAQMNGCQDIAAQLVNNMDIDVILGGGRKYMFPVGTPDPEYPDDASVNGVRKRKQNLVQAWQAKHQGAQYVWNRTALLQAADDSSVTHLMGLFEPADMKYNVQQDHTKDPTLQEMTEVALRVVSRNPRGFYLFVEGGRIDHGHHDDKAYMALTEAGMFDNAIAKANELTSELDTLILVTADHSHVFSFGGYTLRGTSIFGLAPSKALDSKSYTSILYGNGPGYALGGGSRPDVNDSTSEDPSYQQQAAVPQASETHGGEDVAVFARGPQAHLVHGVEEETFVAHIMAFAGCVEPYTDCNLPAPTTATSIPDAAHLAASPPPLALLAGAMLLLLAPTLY
# Experiment: Inhibition of calf intestinal alkaline phosphatase using CDP-star chemiluminescent substrate assessed as change in luminescence by spectrophotometric method
# Conditions: not given
row,Structure (SMILES),IC50
1,NS(=O)(=O)c1ccc(CNC(=O)c2ccc(F)cc2)cc1,1180 nM
2,NS(=O)(=O)c1ccc(CNC(=O)c2ccccc2)cc1,4450 nM
3,NS(=O)(=O)c1cccc(NC(=O)c2ccc(F)cc2)c1,9750 nM
4,NS(=O)(=O)c1ccc(CNS(=O)(=O)c2ccc(F)cc2)cc1,1350 nM
5,NS(=O)(=O)c1ccc(CCNC(=O)c2ccccc2)cc1,429 nM
6,NS(=O)(=O)c1ccc(NS(=O)(=O)c2ccc(F)cc2)cc1,1130 nM
7,CCOc1ccc(NS(=O)(=O)c2ccc(C)cc2)cc1,30100 nM
8,Cc1ccc(S(=O)(=O)Nc2ccc(S(N)(=O)=O)cc2)cc1,14500 nM

# Now from value to compound:
row,IC50,Structure (SMILES)
1,9150 nM,Cc1ccc(S(=O)(=O)Nc2ccccc2)cc1
2,6730 nM,NS(=O)(=O)c1ccc(CCNC(=O)c2ccc(F)cc2)cc1
3,8270 nM,Cc1ccc(S(=O)(=O)Nc2cccc(S(N)(=O)=O)c2)cc1
4,720 nM,CCOc1ccc(NS(=O)(=O)c2ccc(F)cc2)cc1
5,1270 nM,NS(=O)(=O)c1cccc(NS(=O)(=O)c2ccc(F)cc2)c1
6,140 nM,Cc1ccc(S(=O)(=O)NCc2ccc(S(N)(=O)=O)cc2)cc1
7,3050 nM,NS(=O)(=O)c1ccc(NC(=O)c2ccccc2)cc1
8,5910 nM,NS(=O)(=O)c1ccc(NC(=O)c2ccc(F)cc2)cc1
9,11700 nM,NS(=O)(=O)c1ccc(CCNS(=O)(=O)c2ccc(F)cc2)cc1
10,2960 nM,Cc1ccc(S(=O)(=O)NCCc2ccc(S(N)(=O)=O)cc2)cc1

# Target: T1, Alkaline phosphatase, tissue-nonspecific isozyme (Bos taurus) (UniProt P09487)
# T1 sequence (whole entry): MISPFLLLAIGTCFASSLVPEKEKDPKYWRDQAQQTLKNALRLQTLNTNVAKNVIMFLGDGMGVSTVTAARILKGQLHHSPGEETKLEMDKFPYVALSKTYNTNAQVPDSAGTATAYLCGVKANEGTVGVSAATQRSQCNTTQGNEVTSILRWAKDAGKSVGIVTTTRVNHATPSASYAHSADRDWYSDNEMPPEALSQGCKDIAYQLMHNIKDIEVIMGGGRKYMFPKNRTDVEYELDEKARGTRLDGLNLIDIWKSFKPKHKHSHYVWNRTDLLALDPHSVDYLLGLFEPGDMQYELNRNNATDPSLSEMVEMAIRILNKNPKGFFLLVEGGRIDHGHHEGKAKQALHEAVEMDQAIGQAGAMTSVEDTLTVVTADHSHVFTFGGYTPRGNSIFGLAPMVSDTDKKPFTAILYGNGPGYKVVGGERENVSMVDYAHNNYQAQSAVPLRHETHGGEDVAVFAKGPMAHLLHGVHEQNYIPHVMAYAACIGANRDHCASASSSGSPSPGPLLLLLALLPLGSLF
# Experiment: Inhibition of bovine kidney non-specific alkaline phosphatase using CDP-star chemiluminescent substrate assessed as change in luminescence at 0.2 mM by spectrophotometric method
# Conditions: not given
# In short: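 Buffer: 8 M DEA pH 9.8, 2.5 mM MgCl2, 0.05 mM ZnCl2. Compound 0.2 mM, final DMSO 1% (v/v), with TNAP (1:800 dilution, 0.8 units/mL); pre-incubated 3–5 min at 37 °C, luminescence pre-read; CDP-star added to 110 µM final; 15 min at 37 °C, after-read. Percent inhibition vs uninhibited control; levamisole 2 mM per well as positive control.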
row,inhibition,Structure (SMILES)
1,39.5%,CCOc1ccc(NS(=O)(=O)c2ccc(F)cc2)cc1
2,44.1%,NS(=O)(=O)c1ccc(CCNS(=O)(=O)c2ccc(F)cc2)cc1

# Target: T2, Alkaline phosphatase, tissue-nonspecific isozyme (Bos taurus, UniProt P09487)
# T2 sequence (P09487 whole entry): T1 sequence (whole entry)
# Experiment: Inhibition of bovine kidney non-specific alkaline phosphatase using CDP-star chemiluminescent substrate assessed as change in luminescence by spectrophotometric method
# Conditions: not given
Structure (SMILES),IC50,Ki
NS(=O)(=O)c1ccc(CNC(=O)c2ccc(F)cc2)cc1,613 nM,299 nM
c1ccc([C@H]2CN3CCSC3=N2)cc1 [LEVAMISOLE],,1810 nM
NS(=O)(=O)c1ccc(CNC(=O)c2ccccc2)cc1,2870 nM,918 nM
NS(=O)(=O)c1cccc(NC(=O)c2ccc(F)cc2)c1,55600 nM,16200 nM
NS(=O)(=O)c1ccc(CNS(=O)(=O)c2ccc(F)cc2)cc1,2940 nM,1250 nM
NS(=O)(=O)c1ccc(CCNC(=O)c2ccccc2)cc1,10300 nM,3960 nM
NS(=O)(=O)c1ccc(NS(=O)(=O)c2ccc(F)cc2)cc1,3260 nM,1390 nM
CCOc1ccc(NS(=O)(=O)c2ccc(C)cc2)cc1,310 nM,128 nM
Cc1ccc(S(=O)(=O)Nc2ccc(S(N)(=O)=O)cc2)cc1,222000 nM,91900 nM

# Further lines, results first:
IC50,Ki,Structure (SMILES)
180 nM,70 nM,Cc1ccc(S(=O)(=O)Nc2ccccc2)cc1
22500 nM,4510 nM,NS(=O)(=O)c1ccc(CCNC(=O)c2ccc(F)cc2)cc1
2240 nM,950 nM,Cc1ccc(S(=O)(=O)Nc2cccc(S(N)(=O)=O)c2)cc1
150 nM,60 nM,NS(=O)(=O)c1cccc(NS(=O)(=O)c2ccc(F)cc2)c1
115 nM,50 nM,Cc1ccc(S(=O)(=O)NCc2ccc(S(N)(=O)=O)cc2)cc1
70100 nM,16600 nM,NS(=O)(=O)c1ccc(NC(=O)c2ccccc2)cc1
58600 nM,25100 nM,NS(=O)(=O)c1ccc(NC(=O)c2ccc(F)cc2)cc1
41200 nM,17600 nM,Cc1ccc(S(=O)(=O)NCCc2ccc(S(N)(=O)=O)cc2)cc1

# Target: Carbonic anhydrase 2 (Bos taurus, UniProt P00921)
# Sequence (P00921 whole entry): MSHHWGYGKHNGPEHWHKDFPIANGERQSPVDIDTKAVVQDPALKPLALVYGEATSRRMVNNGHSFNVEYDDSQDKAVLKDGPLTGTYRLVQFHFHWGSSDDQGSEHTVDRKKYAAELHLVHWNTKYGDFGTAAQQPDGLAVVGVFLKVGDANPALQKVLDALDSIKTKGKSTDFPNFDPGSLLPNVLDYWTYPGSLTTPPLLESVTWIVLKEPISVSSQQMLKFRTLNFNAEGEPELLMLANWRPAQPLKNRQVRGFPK
# Experiment: Inhibition of bovine carbonic anhydrase 2 assessed as hydrolysis of p-nitrophenyl acetate after 30 mins by spectrophotometric method
# Conditions: not given
row,IC50,Structure (SMILES)
1,Not Active,CCOc1ccc(NS(=O)(=O)c2ccc(F)cc2)cc1
2,Not Active,CCOc1ccc(NS(=O)(=O)c2ccc(C)cc2)cc1

# Same assay, conditions: read-out: IC50
row,Structure (SMILES),IC50
1,NS(=O)(=O)c1ccc(CNC(=O)c2ccc(F)cc2)cc1,821 nM
2,NS(=O)(=O)c1ccc(CNC(=O)c2ccccc2)cc1,691 nM
3,NS(=O)(=O)c1ccc(CNS(=O)(=O)c2ccc(F)cc2)cc1,215 nM
4,NS(=O)(=O)c1ccc(CCNC(=O)c2ccccc2)cc1,544 nM
5,NS(=O)(=O)c1ccc(NS(=O)(=O)c2ccc(F)cc2)cc1,100 nM
6,Cc1ccc(S(=O)(=O)Nc2ccc(S(N)(=O)=O)cc2)cc1,57 nM

# Further lines, results first:
row,IC50,Structure (SMILES)
1,656 nM,NS(=O)(=O)c1ccc(CCNC(=O)c2ccc(F)cc2)cc1
2,152 nM,Cc1ccc(S(=O)(=O)Nc2cccc(S(N)(=O)=O)c2)cc1
3,100 nM,NS(=O)(=O)c1cccc(NS(=O)(=O)c2ccc(F)cc2)c1
4,134 nM,Cc1ccc(S(=O)(=O)NCc2ccc(S(N)(=O)=O)cc2)cc1
5,35 nM,NS(=O)(=O)c1ccc(CCNS(=O)(=O)c2ccc(F)cc2)cc1
6,241 nM,Cc1ccc(S(=O)(=O)NCCc2ccc(S(N)(=O)=O)cc2)cc1
